The source of these data is ChEMBL document CHEMBL5532703, “A new class of 7-deazaguanine agents targeting autoimmune diseases: dramatic reduction of synovial fibroblast IL-6 production from human rheumatoid arthritis patients and improved performance against murine experimental autoimmune encephalomyelitis” (RSC Med Chem, 2024).

For experiment [1], the system named is Mus musculus. The experiment can be described thus: Anti-inflammatory activity in complete Freund's adjuvant/MOG (35 to 55 residues)/pertussis toxin-induced experimental autoimmune encephalomyelitis C57BL/6 mouse model assessed as decrease in disease progression at 16 mg/kg,ip administration observed after 2 days. The settings on record: time 2.0 day. Type of experiment: functional, organism-based. The method in brief: (§1)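 Female C57BL/6 mice, 10–12 weeks old and about 20 g, with EAE induced by s.c. CFA/MOG plus i.p. pertussis toxin on days 0 and 2. Mice entered the study at clinical score 1.5–2, which was day 0, and were randomised. Each received 200 µL i.p. daily for 7 days of 4 mM compound (equimolar dosing) in 4% DMSO/PBS, made fresh. Vehicle controls were used, n = 4–5, with clinical scores recorded daily post treatment.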

The test system of experiment [2] is Synovial fibroblasts. The experiment can be described thus: Anti-inflammatory activity in human Synovial fibroblasts derived from rheumatoid arthritis patient assessed as reduction in TNF-alpha induced IL-6 production at 200 uM measured after 72 hrs by ELISA. Type of experiment: functional, cell-based. An outline of the steps: (§2)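 Synovial fibroblasts came from collagenase-digested (1 mg/mL, 4 h, 37 °C) RA patient biopsies, grown in RPMI-1640 with 10% FCS and used at passages 3–8. Cultures were stimulated with TNFα (10 ng/mL) while exposed to compound, with medium and compound renewed at 24 h. Supernatants were collected at 72 h for IL-6 ELISA, relative to a 4% DMSO/PBS vehicle control.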
In general terms: An ELISA detects its analyte on a solid surface through an enzyme-linked reagent.

In experiment [3] the test system is Mus musculus. Nature of the experiment: Anti-inflammatory activity in complete Freund's adjuvant/MOG (35 to 55 residues)/pertussis toxin-induced experimental autoimmune encephalomyelitis C57BL/6 mouse model assessed as decrease in disease progression at ip administration observed after 4 days. Type of experiment: functional, organism-based. The settings on record: time 4.0 day. An outline of the steps: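 EAE in female C57BL/6 mice, induced with CFA/MOG s.c. and pertussis toxin i.p. Mice were enrolled at clinical score 1.5–2 and randomised, then dosed i.p. daily with compound diluted to 4 mM in 4% DMSO/PBS, 200 µL per mouse. This was a 4-day study, n = 5, with 4% DMSO/PBS vehicle controls. Clinical score was tracked daily after treatment started.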

Experiment [4] has as its system Mus musculus. The experiment can be described thus: Anti-inflammatory activity in complete Freund's adjuvant/MOG (35 to 55 residues)/pertussis toxin-induced experimental autoimmune encephalomyelitis C57BL/6 mouse model assessed as decrease in disease progression at 9 mg/kg,ip administration observed after 7 days. Type of experiment: functional, organism-based. Conditions: time 7.0 day. The method in brief:
as §1

In experiment [5] the test system is Mus musculus. The experiment can be described thus: Anti-inflammatory activity in complete Freund's adjuvant/MOG (35 to 55 residues)/pertussis toxin-induced experimental autoimmune encephalomyelitis C57BL/6 mouse model assessed as decrease in disease progression at 9 mg/kg,ip administration observed after 3 days. The class given is functional, organism-based. Conditions: time 3.0 day. The method in brief: as §1

The test system of experiment [6] is Mus musculus. Nature of the experiment: Anti-inflammatory activity in complete Freund's adjuvant/MOG (35 to 55 residues)/pertussis toxin-induced experimental autoimmune encephalomyelitis C57BL/6 mouse model assessed as decrease in disease progression at 15 mg/kg,ip administration observed after 3 days. The class given is functional, organism-based. Conditions: time 3.0 day. An outline of the steps:
as §1

The test system of experiment [7] is Synovial fibroblasts. Nature of the experiment: Anti-inflammatory activity in human Synovial fibroblasts derived from rheumatoid arthritis patient assessed as reduction in TNF-alpha induced IL-6 production measured after 72 hrs by ELISA. The class given is functional, cell-based. The method in brief: as §2
The test system of experiment [8] is Mus musculus. The experiment can be described thus: Anti-inflammatory activity in complete Freund's adjuvant/MOG (35 to 55 residues)/pertussis toxin-induced experimental autoimmune encephalomyelitis C57BL/6 mouse model assessed as decrease in disease progression at 15 mg/kg,ip administration observed after 1 day. The class given is functional, organism-based. The method in brief:
as §1

Experiment [9] has as its system Mus musculus. The experiment can be described thus: Anti-inflammatory activity in complete Freund's adjuvant/MOG (35 to 55 residues)/pertussis toxin-induced experimental autoimmune encephalomyelitis C57BL/6 mouse model assessed as decrease in disease progression at 15 mg/kg,ip administration observed after 7 days. Type of experiment: functional, organism-based. The settings on record: time 7.0 day. The method in brief: as §1

Experiment [10] deals with Mus musculus. The experiment can be described thus: Anti-inflammatory activity in complete Freund's adjuvant/MOG (35 to 55 residues)/pertussis toxin-induced experimental autoimmune encephalomyelitis C57BL/6 mouse model assessed as decrease in disease progression at 16 mg/kg,ip administration observed after 1 day. Type of experiment: functional, organism-based. The method in brief: as §1

Active and inactive are the calls of the source. The rule behind the calls is not given here.

As for `CC(C)(CCNCc1c[nH]c2nc(N)[nH]c(=O)c12)c1ccccc1`, the result in the experiment on Mus musculus [1] and in the experiment with Synovial fibroblasts [2] was Active.
For the compound `Nc1nc2[nH]cc(CNOCCc3ccccc3)c2c(=O)[nH]1`, the result in the experiment with Synovial fibroblasts [2] and in the experiment with Mus musculus [3] was Active.
Regarding `CO/N=C/c1c[nH]c2nc(N)[nH]c(=O)c12`, in the experiment on Mus musculus [4], the outcome was inactive. The result in the experiment with Synovial fibroblasts [2] and with Mus musculus [5] was Active.
In the case of `Nc1nc2[nH]cc(CNCCC3(c4ccccc4)CC3)c2c(=O)[nH]1`, in the experiment on Synovial fibroblasts [2], the result was Active.
On the same count and under the same terms, as for `Nc1nc2[nH]cc(CNCCC(c3ccccc3)c3ccccc3)c2c(=O)[nH]1`, the entry is “Active”; as for `CCC(CC)(CCNCc1c[nH]c2nc(N)[nH]c(=O)c12)c1ccccc1`, “Active”; as for `Nc1nc2[nH]cc(CNCC[C@@H](O)c3ccccc3)c2c(=O)[nH]1`, “Active”.
Regarding `Nc1nc2[nH]cc(CNCC[C@H](O)c3ccccc3)c2c(=O)[nH]1`, in the experiment on Synovial fibroblasts [2], the result was Active.
Consider `Nc1nc2[nH]cc(CNCCCc3ccccc3)c2c(=O)[nH]1`, for which the outcome in the experiment with Mus musculus [6], in the experiment with Mus musculus [8] and with Mus musculus [9] was Active. The Activity result with Synovial fibroblasts [7] is “Dose-Dependent Effect”.
On to `C[C@H](CCNCc1c[nH]c2nc(N)[nH]c(=O)c12)c1ccccc1`, for which the outcome in the experiment with Synovial fibroblasts [2] was inactive.
Take `Nc1nc2[nH]cc(CNCCC3(c4ccccc4)SCCS3)c2c(=O)[nH]1`: the outcome with Synovial fibroblasts [2] was inactive.
As for `Nc1nc2[nH]cc(CNCCC(=O)c3ccccc3)c2c(=O)[nH]1`, the outcome in the experiment on Synovial fibroblasts [2] and in the experiment with Mus musculus [10] was Active.
Regarding `Nc1nc2[nH]cc(CNCCCc3ccsc3)c2c(=O)[nH]1`, the outcome with Synovial fibroblasts [2] was Active.
Still for that read-out and setting: as for `Nc1nc2[nH]cc(CNCCNc3ccccc3)c2c(=O)[nH]1`, the entry is “Active”.
Regarding `Nc1nc2[nH]cc(/C=N/O)c2c(=O)[nH]1`, the outcome in the experiment with Mus musculus [4] and in the experiment on Synovial fibroblasts [2] was Active.
`CC(CCNCc1c[nH]c2nc(N)[nH]c(=O)c12)c1ccccc1` (stereo unspecified): in the experiment on Synovial fibroblasts [2], the result was Active.
As for `Nc1nc2[nH]cc(/C=N/OCc3ccccc3)c2c(=O)[nH]1`, the result with Synovial fibroblasts [2] was Active.
